# Values joined by “and” are separate entries in the source; they are usually repeats but may differ in a detail not shown here. Equal values may be shown once. “Also recorded” adds a separate entry of the source.
# Assays:
# [1] = test system: cGMP antibody (ENZO cGMP-EIA); test: ENZO cGMP-EIA, acetylation protocol; type: binding; settings: for Specificity ENZO cGMP-EIA: EC50cGMP/EC50Analog, acetylated
# [2] = test system: cGMP antibody (IBL cGMP-RIA); test: IBL cGMP-RIA; type: binding; settings: for Specificity IBL cGMP-RIA: EC50cGMP/EC50Analog
# Lipophilicity = type: physicochemical; settings: calculated from log Kw data, cGMP scale
# [3] = test system: cAMP antibody (ENZO cAMP-EIA); test: ENZO cAMP-EIA, acetylation protocol; type: binding; settings: for Specificity ENZO cAMP-EIA: EC50cAMP/EC50Analog, acetylated
# [4] = test system: cAMP antibody (IBL cAMP-RIA); test: IBL cAMP-RIA; type: binding; settings: for Specificity IBL cAMP-RIA: EC50cAMP/EC50Analog
# [5] = test system: PKA (VASP phosphorylation) in human platelets; test: VASP phosphorylation western blot, pVASP Ser-157; type: cell-based
# Method in brief: (§1)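 Washed human platelets were exposed to various analog concentrations for the indicated times. Protein extracts (10 µg) were run on 9% reducing SDS-PAGE and wet-blotted to nitrocellulose. Blots were blocked in 3% milk/Tris-saline-Tween and probed 1:10,000 with 16C2 (pVASP Ser-239, PKG site) or 5C6 (pVASP Ser-157, PKA site). HRP goat anti-mouse (1:5,000) and ECL gave detection.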
# PKA II = settings: ref Poppe et al. (2008); cited from earlier work
# [6] = test system: cGMP antibody (Cayman cGMP-EIA); test: Cayman cGMP-EIA; type: binding; settings: EC50cGMP/EC50Analog
# human platelets = test: Cell membrane permeability in washed human platelets; type: in vitro ADME; settings: for cNMP conc. inside platelets (% of external): washed human platelets, 37°C, normally 20 min; for Diffusion into the cell, result in words: compounds with log Kw < 1
# Method in brief: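 Human blood from medication-free donors was collected into citrate–EGTA buffer. Platelet-rich plasma (300×g) was pelleted (380×g), washed in Hepes buffer pH 7.4 and used at 3 × 10^8 platelets/ml. Cells were exposed to analogs at 37°C, normally for 20 min or over a time course. They were lysed in […] buffer pH 8.1 with 1 mM IBMX on ice, then freeze/thaw and needle disruption. Lyophilized supernatant went to EIA, assuming a 5.2 fl cell volume.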
# [7] = test system: PKG (VASP phosphorylation) in human platelets; test: VASP phosphorylation western blot, pVASP Ser-239; type: cell-based
# Method in brief: as §1
# PKG Iβ = settings: ref Poppe et al. (2008); cited from earlier work
# [8] = test system: cAMP antibody (ENZO cAMP-EIA); test: ENZO cAMP-EIA, non-acetylated; type: binding; settings: non-acetylated cAMP-EIA from ENZO
# CHO cells = test: Cell membrane permeability in CHO cells; type: in vitro ADME, Chinese hamster; settings: serum-free medium, normally 20 min
# Method in brief: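 CHO cells were grown in DMEM with 10% FBS and 1% penicillin/streptomycin at 37°C, 5% CO2. Cells were exposed to various analog concentrations in serum-free medium, normally for 20 min, then PBS-washed. Lysis used hypotonic buffer on ice for 30 min, scraping, liquid-nitrogen freeze/thaw and needle disruption. Cleared supernatant was lyophilized for EIA. Intracellular concentration assumed a 1.5 pl cell volume; % permeability = intracellular/extracellular […].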
# [9] = test system: cGMP antibody (ENZO cGMP-EIA); test: ENZO cGMP-EIA, non-acetylated; type: binding; settings: non-acetylated cGMP-EIA from ENZO
compound,measurement,setting,value
"O=c1c2nc(Br)n([C@@H]3O[C@@H]4CO[P@@](O)(=S)O[C@H]4[C@H]3O)c2nc2[nH]c(-c3ccccc3)cn12 (single isomer, unassigned) [Rp-8-Br-PET-cGMPS]","Cross-reactivity / binding to the cGMP antibody in the EIA, result in words",[1],does not bind
same,Specificity ENZO cGMP-EIA,[1],0.002
same,Specificity IBL cGMP-RIA,[2],0.011
same,Relative lipophilicity,Lipophilicity,200
"Nc1ncnc2c1nc(Br)n2C1OC2COP(O)(=S)OC2C1O (single isomer, unassigned) [Rp-8-Br-cAMPS, 8-Bromoadenosine-3`,5`- cyclic monophosphorothioate, Rp-isomer]",Specificity ENZO cAMP-EIA,[3],0.003
"Nc1ncnc2c1ncn2[C@@H]1O[C@@H]2COP(O)(=S)O[C@H]2[C@H]1O (single isomer, unassigned) [Rp-cAMPS, Adenosine- 3`,5`- cyclic monophosphorothioate, Rp-isomer]","Cross-reactivity in the cAMP-EIA, result in words",[3],strong cross-reactivity; also recorded: significant cross-reactivity
same,Specificity ENZO cAMP-EIA,[3],0.68
same,Specificity IBL cAMP-RIA,[4],0.67
same,Binding constant relative to cAMP,[4]; IBL cAMP-RIA,~66%
"Nc1nc2c(ncn2[C@@H]2O[C@@H]3COP(O)(=S)O[C@H]3[C@H]2O)c(=O)[nH]1 (single isomer, unassigned) [Rp-cGMPS, Guanosine- 3`,5`- cyclic monophosphorothioate, Rp-isomer]",Specificity ENZO cGMP-EIA,[1],0.0027
same,Specificity IBL cGMP-RIA,[2],0.10
"O[C@@H]1[C@@H]2OP(O)(=S)OC[C@H]2O[C@H]1n1cnc2cc(Cl)c(Cl)cc21 (single isomer, unassigned) [Sp-5,6-DCl-cBIMPS]",Specificity IBL cAMP-RIA,[4],0.005
same,Concentration needed for comparable VASP phosphorylation (PKA activation),[5]; pVASP antibody 5C6,100 µM
same,Activation PKA II Ka,PKA II,0.12 µM
"O=C(Nc1ncnc2c1ncn2[C@@H]1O[C@@H]2COP(=O)(O)OC2C1O)c1ccccc1 (stereo in doubt) [6-Bnz-cAMP, N^6-Benzoyladenosine-3`,5`- cyclic monophosphate]",Specificity ENZO cAMP-EIA,[3],0.006
same,Specificity IBL cAMP-RIA,[4],0.009
"Nc1nc2c(nc(Sc3ccc(Cl)cc3)n2C2O[C@@H]3COP(=O)(O)O[C@H]3[C@H]2O)c(=O)[nH]1 (stereo in doubt) [8-pCPT-cGMP, 8-(4-Chlorophenylthio)guanosine-3`,5`- cyclic monophosphate]","Cross-reactivity / binding to the cGMP antibody in the EIA, result in words",[1],strong cross-reactivity
same,Specificity ENZO cGMP-EIA,[1],2.40
same,Specificity IBL cGMP-RIA,[2],0.30
same,Binding constant relative to cGMP,[2]; IBL cGMP-RIA,~30%
same,Specificity Cayman cGMP-EIA,[6],0.0008
same,Time to equilibrium of inside/outside concentration,"human platelets; platelets, Fig. 1b",10 to 20 min
same,cNMP conc. inside platelets (% of external),human platelets,19.6 ± 4.7%
same,Concentration for maximal VASP phosphorylation,"[7]; human platelets, after 20 min, pVASP antibody 16C2",50 µM
same,Activation PKG Iβ Ka,PKG Iβ,0.9 µM
"Nc1ncnc2c1ncn2[C@H]1C[C@@H]2OP(=O)(O)OC[C@H]2O1 [2′-dcAMP, 2`- Deoxyadenosine- 3`,5`- cyclic monophosphate]",Specificity ENZO cAMP-EIA,[3],0.034
same,Relative binding EC50cAMP/EC50Analog,[8],0.22
same,"Diffusion into the cell, result in words",human platelets,too hydrophilic for any diffusion into the cell
same,cNMP conc. inside platelets (% of external),human platelets,0.2 ± 0.3%
same,cNMP conc. inside CHO cells (% of external),CHO cells,0.1 ± 0.2%
same,"VASP phosphorylation (PKA site), result in words",[5],no VASP phosphorylation
"Nc1nc2c(ncn2[C@H]2C[C@@H]3OP(=O)(O)OC[C@H]3O2)c(=O)[nH]1 [2′-dcGMP, 2`- Deoxyguanosine- 3`,5`- cyclic monophosphate]",Specificity ENZO cGMP-EIA,[1],0.052
same,Relative binding EC50cGMP/EC50Analog,[9],2.2 and 2.21
same,"Diffusion into the cell, result in words",human platelets,too hydrophilic for any diffusion into the cell
same,cNMP conc. inside platelets (% of external),human platelets,0.5 ± 0.1%
same,cNMP conc. inside CHO cells (% of external),CHO cells,0.3 ± 0.5%
same,"VASP phosphorylation (PKG site), result in words",[7]; concentrations up to 2 mM,no VASP phosphorylation
same,Activation PKG Iβ Ka,PKG Iβ,21 µM
